In ChEMBL document CHEMBL1255424, “Antistaphylococcal activity of ACHN-490 tested alone and in combination with other agents by time-kill assay” (2010):

Assays:
Format in all cases: functional
[1] = tested on: Staphylococcus aureus; test: Antibacterial activity against vancomycin-intermediate Staphylococcus aureus isolate 1016 after 24 hrs by modified broth macrodilution method; details: isolate 1016, 24 h
Procedure, shortened: (§1)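 MIC read after 24 h incubation by modified broth macrodilution, validated per CLSI recommendations, against recent clinical MRSA isolates (hospital- and community-acquired, hVISA, VISA, VRSA). Daptomycin tests ran in Mueller-Hinton broth with added calcium.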

[2] = tested on: Staphylococcus aureus; test: Antibacterial activity against vancomycin-intermediate Staphylococcus aureus after 24 hrs by modified broth macrodilution method; procedure, shortened: as §1
[3] = tested on: Staphylococcus aureus; test: Antibacterial activity against vancomycin-intermediate Staphylococcus aureus isolate 1006 after 24 hrs by modified broth macrodilution method; details: isolate 1006, 24 h; procedure, shortened: as §1

Measured: MIC

CC(=O)NC[C@H]1CN(c2ccc(N3CCOCC3)c(F)c2)C(=O)O1 [LINEZOLID]
1 µg/mL: all assays above
